An excerpt weighted towards active compounds, which were near 3.5% of everything screened.
RGS4 block = human RGS4 inhibition | HEK293 M3R/RGS4 inducible, Fluo-4 calcium flux; stronger effect = higher value; triggered by carbachol at its EC20 | hit rate 0.45% among 310,000 | B-score at 10 µM;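 active = B-score, a plate-corrected calcium signal, over three deviations above library mean, with baseline fluorescence within five deviations of library mean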;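 also: RGS4 expression induced by doxycycline in cells with stable M3 receptor; B-score is computed from the integrated fluorescence ratio over baseline after carbachol; higher B-score means a larger calcium signal and so more RGS4 inhibition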
Target sequence (P49798 whole entry, looked up): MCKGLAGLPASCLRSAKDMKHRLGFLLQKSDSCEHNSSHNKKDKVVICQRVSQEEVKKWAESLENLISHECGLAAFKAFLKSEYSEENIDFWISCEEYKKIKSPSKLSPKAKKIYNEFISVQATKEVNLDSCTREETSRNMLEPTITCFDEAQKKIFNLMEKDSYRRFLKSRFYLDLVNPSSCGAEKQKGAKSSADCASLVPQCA
RGS4 act = RGS4 potentiation or activation; HEK293 M3R/inducible RGS4, carbachol calcium flux Fluo4; stronger effect = lower value; B-score at 10 µM; hit rate 0.92% among 310,000;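 active = B-score of the integrated calcium signal more than 4 SD below the library mean, with starting fluorescence not abnormally high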;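 also: negative B-score means reduced calcium response which marks RGS4 activation or potentiation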
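test system = M3R-expressing HEK293 line, RGS4 induced by doxycycline | probe or stimulus = carbachol at ECmax as muscarinic agonist stimulus | timing = dye loading 30 min 37 °C, buffer rest 30 min RT | signal = calcium dye Fluo4 fluorescence | evaluation = B score from integrated fluorescence ratio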
MrgX1 PAM = human MrgX1 positive allosteric modulation, primary screen; Q96LB2; MrgX1-HEK293, Fluo-4 calcium flux, FDSS; stronger effect = higher value; B-score at 10 µM; hit rate 0.63% among 310,000; AID 588675;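 active = plate-corrected calcium response at least 3 library SD above typical, normal starting fluorescence, not activating the receptor alone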;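 also: compound read alongside a low EC10 to EC30 dose of BAM8-22 agonist; peak minus trough fluorescence over baseline measured at the second addition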
Target sequence (Q96LB2 whole entry, looked up): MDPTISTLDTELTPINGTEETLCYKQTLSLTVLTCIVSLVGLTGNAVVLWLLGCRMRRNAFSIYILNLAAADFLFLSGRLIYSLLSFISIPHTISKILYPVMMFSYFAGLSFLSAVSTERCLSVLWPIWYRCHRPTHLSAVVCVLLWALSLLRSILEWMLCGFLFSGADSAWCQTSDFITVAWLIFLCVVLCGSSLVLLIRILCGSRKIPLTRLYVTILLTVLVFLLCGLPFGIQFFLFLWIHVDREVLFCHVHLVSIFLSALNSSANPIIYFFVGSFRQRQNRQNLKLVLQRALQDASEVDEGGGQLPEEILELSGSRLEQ
MrgX1 antag = antagonists of human MrgX1 receptor; Q96LB2; MRGX1-HEK293 calcium flux, Fluo-4, BAM8-22 antagonism; stronger effect = lower value; B-score at 10 µM; hit rate 1.3% among 310,000; AID 588676;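 active = calcium-response B-score plate-corrected more than 3 library SD below zero, starting fluorescence within 5 deviations, no agonist response on first addition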;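 also: peak minus trough fluorescence over baseline after final BAM8-22 challenge near maximal dose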
MrgX1 ag = human MrgX1 receptor agonism, primary screen; Q96LB2; MrgX1-HEK293 cells, Fluo-4 calcium fluorescence, agonist mode; stronger effect = higher value; B-score at 10 µM; hit rate 0.44% among 310,000; AID 588627;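 active = calcium response B-score plate-corrected fluorescence ratio at least 3 library SD, with starting fluorescence B-score inside 5 SD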
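Material – MrgX1-expressing HEK293 cells · Input – 15,000 cells seeded per well · Dosing – compound as first of three additions · Times – overnight seeding, then 1 h dark dye loading · Measured by – kinetic Fluo-4 NW fluorescence of intracellular calcium · Read-out – B-scored fluorescence response ratio · Benchmarks – positive and negative control wells on each plate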
MrgX1 ag confirm = human MrgX1 agonism, re-confirmation screen | MrgX1-HEK293, Fluo-4 calcium fluorescence, FDSS | shares compounds with MrgX1 ag | activation, % at 10 µM | AID 602412 | hit rate 78% among 600;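 active = calcium signal rise, corrected for plate position, at least 3 library SD high, with starting brightness within 5 such deviations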
HEK293 Ca flux = counter-screen for MrgX1 antagonists: effect in parental HEK293 cells; Fluo-4 calcium fluorescence, FDSS; hit rate 2% among 4,000; fluorescence ratio F(max-min)/F0 at 10 µM; shares compounds with MrgX1 antag; AID 624111;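 active = duplicate-averaged calcium fluorescence ratio at least three times the standard deviation of buffer wells, a nonspecific response in parental cells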
HEK293 Ca counter = activity in parental HEK293 cells without MrgX1; hit rate 0.4% among 4,000; parental HEK293 calcium flux, Fluo-4 fluorescence ratio; stronger effect = higher value; shares compounds with MrgX1 antag; fluorescence ratio F(max-min)/F0 at 10 µM;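 active = calcium fluorescence ratio, averaged over duplicates, at least 3 SD of the buffer-well ratio, meaning a nonspecific response in receptor-free cells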;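 also: untransfected parental HEK293 lacking MrgX1 used as counterscreen for MrgX1 allosteric activators; fluorescence change taken during the second addition on a kinetic imager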
HEK293 Ca cntr2 = activity in parental HEK293 cells lacking MrgX1 receptor. shares compounds with MrgX1 antag. Fluo-4 calcium fluorescence (FDSS); stronger effect = higher value. fluorescence ratio F(max-min)/F0 at 10 µM. hit rate 8.7% among 4,000. AID 624115;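 active = calcium fluorescence ratio at least three times the spread of buffer wells, meaning a non-specific response in parental cells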
The depositor's hits bear a star; i = inactive; nt = no result shown.

SMILES	RGS4 block	RGS4 act	MrgX1 PAM	MrgX1 antag	MrgX1 ag	MrgX1 ag confirm	HEK293 Ca flux	HEK293 Ca counter	HEK293 Ca cntr2
CN(C)[C@@H]1CCC[C@H]1OC(=O)C(c1ccccc1)c1ccccc1	i	i	i	i	i	nt	nt	nt	nt
O=[N+]([O-])c1ccc(N/N=C\c2cccnc2)nc1	i	i	i	i	i	nt	nt	nt	nt
O=C(c1ccc(Cl)c(S(=O)(=O)N2CCCC2)c1)N1CCN(c2ccccc2)CC1	i	i	i	i	i	nt	nt	nt	nt
CCc1ccc(NC(=O)CSCc2ccc(C(=O)O)cc2)cc1	i	i	i	i	i	nt	nt	nt	nt
N=C(N)SCc1ccc(Cl)cc1Cl	i	i	i	i	39*	219%*	i	i	i
Cc1ccc(S(=O)(=O)CCC(=O)OCC(=O)c2cc(C)ccc2C)cc1	i	i	i	i	i	nt	nt	nt	nt
O=C(Cc1c2ccccc2nc2ccccc12)c1ccccc1	i	i	i	i	31*	i	i	i	i
Cc1nc(N2CCN(c3ccccn3)CC2)c2c(C)c(C(=O)N3CCN(c4ccccc4F)CC3)sc2n1	i	i	i	i	i	nt	nt	nt	nt
CCN(CC)c1ncnc2c1[nH]c1ccccc12	i	i	i	i	28*	125%*	i	i	i
O=S(=O)(Nc1ccc2c(c1)OCO2)c1cccs1	i	i	i	i	i	nt	nt	nt	nt
O=C(NNS(=O)(=O)c1ccc(F)cc1)c1cccc(O)c1	i	i	i	i	i	nt	nt	nt	nt
O=C(CCCCC(=O)NC1CCCC1)NC1CCCC1	i	i	i	i	40*	i	i	i	i
O=C(CSc1nc2ccccc2c(=O)n1Cc1ccco1)c1ccccc1	i	i	i	i	i	nt	nt	nt	nt
Cc1nnc(SCc2cc([N+](=O)[O-])cc3c2OCOC3)[nH]c1=O	i	i	i	i	i	nt	nt	nt	nt
CCOC(=O)c1c(CSC(=N)N)n(C)c2cc(Br)c(OC(C)=O)cc12	i	i	i	i	46*	188%*	i	i	i
CCCN1CCN(CCCNC(=O)C2CCCN(c3nc4ccc(OCC)cc4s3)C2)CC1 (stereo unspecified)	i	i	i	i	i	nt	nt	nt	nt
O=c1oc(-c2ccccc2Cl)nc2ccsc12	i	i	i	i	51*	210%*	i	i	60*
CN(C)S(=O)(=O)c1cccc(-n2sc3ccccc3c2=O)c1	nt	nt	i	i	37*	225%*	i	i	50*
Cc1ccc(C(=O)O/N=C2/CC3CCC2(C)[C@@]3(C)CBr)cc1 (stereo partly specified)	i	i	i	i	i	nt	nt	nt	nt
CCOC(=O)c1ccc(NC(=S)NCCc2ccc(OC)c(OC)c2)cc1	i	i	i	i	36*	i	i	i	i
CCCCC(=O)NNC(=S)NC(=O)c1ccc(C)cc1	i	i	i	i	150*	712%*	i	i	159*
CCc1nc2c(c(=O)c3ccccc3n2C)c(=O)n1C1CCCCCC1	i	i	i	i	117*	481%*	i	i	97*
NC(=Nc1ccc(Cl)cc1)c1ccccc1	i	i	i	i	90*	280%*	i	i	55*
COCC(=O)c1[nH]c2ccccc2c1C	i	i	i	i	41*	196%*	i	i	i
N[C@@H](Cc1c[nH]c2ccc(O)cc12)C(=O)O	nt	nt	i	i	32*	i	i	i	i
SMILES	RGS4 block	RGS4 act	MrgX1 PAM	MrgX1 antag	MrgX1 ag	MrgX1 ag confirm	HEK293 Ca flux	HEK293 Ca counter	HEK293 Ca cntr2
CCn1cnc2cc(NCc3ccc(Br)cc3)ccc21	i	i	i	i	34*	197%*	i	i	i
O=C(COCc1cc(-c2ccc3c(c2)OCO3)on1)N1CCCCC1	i	i	i	i	i	nt	nt	nt	nt
CC(=O)Nc1ccc(C(=S)NCC2(N(C)C)CCCCC2)cc1	i	i	i	i	i	nt	nt	nt	nt
CCCCCN(C(=O)CCC(=O)OCc1cccc(Br)c1)c1c(N)n(CCCC)c(=O)[nH]c1=O	i	i	i	i	i	nt	nt	nt	nt
CC(NC(=O)Cn1nc(C(F)(F)F)c2c1CCC2)c1ccccc1 (stereo unspecified)	i	i	i	i	31*	134%*	i	i	i
COc1ccc(-n2c(O)c(/C=N/NS(=O)(=O)c3ccc(C)cc3)c3ccccc3c2=O)cc1OC	i	-7*	i	i	86*	199%*	i	i	67*
CC(C)OC(=O)CN1C(=O)S/C(=C/c2ccc(N3CCCCC3)o2)C1=O	i	i	i	i	64*	i	0.079*	i	i
CC1(C)CC(=O)c2c(-c3cccnc3)n[nH]c2C1	i	i	i	i	29*	i	i	i	i
COc1ccc(-c2cc(C(=O)NNC(=S)NC(=O)c3c(-c4ccccc4)noc3C)[nH]n2)cc1	i	i	i	i	i	nt	nt	nt	nt
O=C(CNCC1(N2CCOCC2)CCCCC1)Nc1ccc(Cl)cc1	i	i	i	i	74*	i	i	i	i
C=CCN=c1scc(-c2ccc(F)cc2)n1/N=C/c1ccccn1	i	i	i	i	i	nt	nt	nt	nt
O=C(C(=O)N1CCN(c2cccc(Cl)c2)CC1)c1cn(CC(=O)N2CCOCC2)c2ccccc12	i	i	i	i	i	nt	nt	nt	nt
Nc1ncnc2c1ncn2C1OC(C(=O)NC2CC2)C(O)C1O (stereo unspecified)	nt	nt	i	i	30*	100%*	i	i	i
O=C(CSc1nnc(CNC(=O)c2c(F)cccc2F)o1)NCC1CCCO1 (stereo unspecified)	i	i	i	i	i	nt	nt	nt	nt
CCn1ccnc1CN1CCN(CC(C)C)C(CCO)C1 (stereo unspecified)	i	i	i	i	i	nt	nt	nt	nt
CN(C)c1nc(N)c(C(=O)N=C(N)N)nc1Cl	i	i	i	i	35*	170%*	i	i	i

Compound activity: PubChem, Johns Hopkins Ion Channel Center
